Source: ChEMBL document CHEMBL1129480, “Design and synthesis of 1-aminocycloalkane-1-carboxylic acid-substituted deltorphin analogues: unique delta and mu opioid activity in modified peptides” (J Med Chem, 1996)
Square brackets hold non-standard residues; d marks the D form. Peptide text beside a SMILES is read from it. Ac6c = NC1(C(=O)O)CCCCC1; Ac5c = NC1(C(=O)O)CCCC1; Ac3c = NC1(C(=O)O)CC1

Columns and labels:
[1] = target: Delta-type opioid receptor (Mus musculus, UniProt P32300); assay: Inhibitory activity against Opioid receptor delta 1 of mouse vas deferens (MVD); type: tissue-based
Delta-type opioid receptor (Mus musculus, UniProt P32300), sequence (P32300 whole entry): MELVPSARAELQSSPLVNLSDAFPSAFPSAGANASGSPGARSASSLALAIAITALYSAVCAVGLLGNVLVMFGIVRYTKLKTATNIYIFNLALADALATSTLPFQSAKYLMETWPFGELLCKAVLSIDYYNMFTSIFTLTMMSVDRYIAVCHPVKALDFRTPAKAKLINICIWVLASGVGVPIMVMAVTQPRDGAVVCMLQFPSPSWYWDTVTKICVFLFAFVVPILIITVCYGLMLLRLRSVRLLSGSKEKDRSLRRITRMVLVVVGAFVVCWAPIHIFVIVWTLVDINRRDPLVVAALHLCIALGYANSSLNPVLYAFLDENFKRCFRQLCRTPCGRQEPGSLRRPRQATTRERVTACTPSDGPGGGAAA

Mu-type opioid receptor [2] = target: Mu-type opioid receptor (Rattus norvegicus, UniProt P33535); assay: Displacement of [3H]DAGO (1.28 nM) from Opioid receptor mu 1
Mu-type opioid receptor (Rattus norvegicus, UniProt P33535), sequence (P33535 whole entry): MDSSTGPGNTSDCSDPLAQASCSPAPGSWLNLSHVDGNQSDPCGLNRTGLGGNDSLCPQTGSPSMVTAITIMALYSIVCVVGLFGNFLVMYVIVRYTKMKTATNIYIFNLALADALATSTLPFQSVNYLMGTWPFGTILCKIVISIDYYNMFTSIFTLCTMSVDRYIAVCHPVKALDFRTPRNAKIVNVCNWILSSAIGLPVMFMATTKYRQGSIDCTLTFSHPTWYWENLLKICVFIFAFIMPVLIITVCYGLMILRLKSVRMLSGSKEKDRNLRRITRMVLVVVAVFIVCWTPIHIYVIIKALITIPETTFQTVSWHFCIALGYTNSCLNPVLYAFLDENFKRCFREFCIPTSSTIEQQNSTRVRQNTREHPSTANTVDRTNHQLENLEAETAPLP
In short: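 Rat brain synaptosomal membranes, preincubated, in 50 mM HEPES pH 7.5, 5 mM MgCl2, glycerol, protease inhibitors with [3H]DAGO for 120 min at 22-23 °C. Baseline set with 2 µM unlabeled peptide. Filtration, washes with ice-cold buffer containing 0.01% BSA or lactalbumin. Duplicates over 6-14 concentrations spanning 1000-fold, or triplicates with 25-35 concentrations fitted to one- or two-site models. Ki from IC50 by Cheng-Prusoff.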

[3] = target: Delta-type opioid receptor (Rattus norvegicus, UniProt P33533); assay: Displacement of [3H]DPDPE (0.63 nM) from Opioid receptor delta 1
Delta-type opioid receptor (Rattus norvegicus, UniProt P33533), sequence (P33533 whole entry): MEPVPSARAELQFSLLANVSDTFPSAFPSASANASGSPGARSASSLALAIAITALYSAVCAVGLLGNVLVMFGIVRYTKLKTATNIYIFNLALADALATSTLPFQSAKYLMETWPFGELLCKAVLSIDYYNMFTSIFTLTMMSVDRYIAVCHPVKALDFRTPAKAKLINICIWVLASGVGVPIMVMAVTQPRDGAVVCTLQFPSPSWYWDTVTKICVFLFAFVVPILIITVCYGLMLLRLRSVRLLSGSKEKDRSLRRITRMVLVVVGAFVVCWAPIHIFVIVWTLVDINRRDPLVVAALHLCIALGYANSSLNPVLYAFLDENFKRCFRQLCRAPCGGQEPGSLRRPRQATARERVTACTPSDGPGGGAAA
In short: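 Rat brain synaptosomal membranes, preincubated, incubated with [3H]DPDPE in 50 mM HEPES pH 7.5, 5 mM MgCl2, glycerol, protease inhibitors, 120 min at 22-23 °C. Nonspecific baseline from 2 µM unlabeled peptide. Filtered, washed with ice-cold buffer plus 0.01% BSA or lactalbumin. Duplicates, 6-14 concentrations over 1000-fold, or triplicates with 25-35 concentrations for one/two-site fits. Ki via Cheng-Prusoff.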

Mu-type opioid receptor [4] = target: Mu-type opioid receptor (Cavia porcellus, UniProt P97266); assay: Compound was evaluated for its inhibitory activity towards Opioid receptor mu 1 of guinea pig ileum (GPI); type: tissue-based
Mu-type opioid receptor (Cavia porcellus, UniProt P97266), sequence (P97266 whole entry): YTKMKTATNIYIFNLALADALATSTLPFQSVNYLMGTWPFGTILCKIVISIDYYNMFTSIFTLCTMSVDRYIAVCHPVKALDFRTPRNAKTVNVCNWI
In short: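 Guinea pig ileum segment (2-3 cm) in 20 mL organ bath with 70 µM hexamethonium bromide and 0.125 µM mepyramine maleate, 95% O2/5% CO2, 36 °C. Transmural stimulation, 0.5 ms square pulses at 0.1 Hz, 1.5× maximal-twitch voltage (~30 V). Dose-response curves against reference agonists (dermorphin or morphine). IC50 as mean ± SE of four independent experiments.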

| Compound | IC50 [1] [nM] | Ki (Mu-type opioid receptor [2]) [nM] | Ki [3] [nM] | IC50 (Mu-type opioid receptor [4]) [nM] |
| --- | --- | --- | --- | --- |
| CC(C)[C@H](NC(=O)[C@@H](NC(=O)C1(NC(=O)[C@H](Cc2ccccc2)NC(=O)[C@H](C)NC(=O)[C@@H](N)Cc2ccc(O)cc2)CC1)C(C)C)C(=O)NCC(N)=O (H-YAF[Ac3c]VVG-NH2) | 0.43 | 0.27 | 0.054 | 15 |
| CC(C)[C@H](NC(=O)[C@@H](NC(=O)C1(NC(=O)[C@H](Cc2ccccc2)NC(=O)[C@H](C)NC(=O)[C@@H](N)Cc2ccc(O)cc2)CCCC1)C(C)C)C(=O)NCC(N)=O (H-YAF[Ac5c]VVG-NH2) | 0.19 | 0.58 | 0.054 | 140 |
| CC(C)[C@H](NC(=O)[C@@H](NC(=O)C1(NC(=O)[C@H](Cc2ccccc2)NC(=O)[C@H](C)NC(=O)[C@@H](N)Cc2ccc(O)cc2)CCCCC1)C(C)C)C(=O)NCC(N)=O (H-YAF[Ac6c]VVG-NH2) | 0.52 | 2.45 | 0.045 | 558 |
| CC(C)[C@H](NC(=O)[C@H](CC(=O)O)NC(=O)C1(NC(=O)[C@H](C)NC(=O)[C@@H](N)Cc2ccc(O)cc2)CC1)C(=O)N[C@H](C(=O)NCC(N)=O)C(C)C (H-YA[Ac3c]DVVG-NH2) | 458 | 10200 | 19 | > 10000 |
| CC(C)[C@H](NC(=O)[C@H](CC(=O)O)NC(=O)C1(NC(=O)[C@H](C)NC(=O)[C@@H](N)Cc2ccc(O)cc2)CCCC1)C(=O)N[C@H](C(=O)NCC(N)=O)C(C)C (H-YA[Ac5c]DVVG-NH2) | 1640 | 6820 | 15.4 | > 10000 |
| CC(C)[C@H](NC(=O)[C@H](CC(=O)O)NC(=O)C1(NC(=O)[C@H](C)NC(=O)[C@@H](N)Cc2ccc(O)cc2)CCCCC1)C(=O)N[C@H](C(=O)NCC(N)=O)C(C)C (H-YA[Ac6c]DVVG-NH2) | 540 | 5460 | 3.28 | > 10000 |
| CC(C)[C@H](NC(=O)[C@H](CC(=O)O)NC(=O)C1(NC(=O)[C@@H](N)Cc2ccc(O)cc2)CCCCC1)C(=O)N[C@H](C(=O)NCC(N)=O)C(C)C (H-Y[Ac6c]DVVG-NH2) |  | 441000 | 5260 |  |
| CC(C)[C@H](NC(=O)[C@H](CC(=O)O)NC(=O)[C@H](Cc1ccccc1)NC(=O)C1(NC(=O)[C@@H](N)Cc2ccc(O)cc2)CCCCC1)C(=O)N[C@H](C(=O)NCC(N)=O)C(C)C (H-Y[Ac6c]FDVVG-NH2) |  | 3110 | 2.48 |  |
| CC(C)[C@H](NC(=O)[C@H](CC(=O)O)NC(=O)C1(NC(=O)C2(NC(=O)[C@@H](N)Cc3ccc(O)cc3)CCCCC2)CCCCC1)C(=O)N[C@H](C(=O)NCC(N)=O)C(C)C (H-Y[Ac6c][Ac6c]DVVG-NH2) |  | 14800 | 87.8 |  |
| CC(C)[C@H](NC(=O)[C@H](CC(=O)O)NC(=O)[C@H](Cc1ccccc1)NC(=O)[C@@H](C)NC(=O)[C@@H](N)Cc1ccc(O)cc1)C(=O)N[C@H](C(=O)NCC(N)=O)C(C)C [DELTORPHIN C] |  | 147 | 0.15 | 337 |
